# According to ChEMBL document CHEMBL5036308, “Chiral Alkyl Groups at Position 3(1') of Pyropheophorbide-a Specify Uptake and Retention by Tumor Cells and Are Essential for Effective Photodynamic Therapy” (J Med Chem, 2021):
# Calls of active or inactive are those of the source. No cut-off for these calls is given here.
# Columns and labels:
# [1] = Drug uptake in human HN-143 T-EC cells assessed as drug retention at 1600 nM incubated for 24 hrs in presence of 10% fetal bovine serum measured after 72 hrs chase period by fluorescent microscopy imaging based analysis; type: ADME, cell-based; conditions: 1.6 µM
# In short: (§1)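 Cells incubated 24 h in medium with 10% serum and 1600 nM PS, then chased in PS-free medium for up to 72 h with daily medium changes. Cellular PS was measured daily by fluorescence microscopy; net fluorescence intensity per full image frame was quantified in arbitrary units.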
# [2] = Drug uptake in human HN-143 T-EC cells assessed as slow release by measuring drug retention at 1600 nM incubated for 24 hrs in presence of 10% fetal bovine serum measured after 48 hrs chase period by fluorescent microscopy imaging based analysis; type: ADME, cell-based; conditions: 1.6 µM; in short: as §1
# [3] = Drug uptake in human HN-143-T-EC cells assessed as drug retention in mitochondria measured after 72 hrs chase period by fluorescent microscopy; type: ADME
# [4] = Drug uptake in human HN-143-T-EC cells assessed as drug retention in endoplasmic reticulum measured after 72 hrs by fluorescent microscopy; type: ADME, cell-based
# [5] = Drug uptake in human HN-85 T-EC cells assessed as drug retention at 1600 nM incubated for 24 hrs in presence of 10% fetal bovine serum measured after 24 hrs chase period by fluorescent microscopy; type: ADME, cell-based; conditions: 1.6 µM
# [6] = Photoreactivation in human HN-85 T-EC cells at 100 to 400 nM in presence of 10% fetal bovine serum under 3 J/cm^2 light for 9 mins measured after 24 hrs by Western blotting analysis; conditions: 0.15 h, 0.4 µM
# [7] = Drug uptake in human HN-143 T-EC cells assessed as drug retention at 1600 nM incubated for 24 hrs in presence of 10% fetal bovine by fluorescent microscopy imaging based analysis; type: ADME, cell-based; conditions: 1.6 µM; in short: as §1
# [8] = Solubility of the compound; type: physicochemical
# [9] = Lipophilicity, logP of the compound; type: physicochemical; conditions: octanol/water
# [10] = Drug uptake in human HN-T1 cells assessed as drug retention at 1600 nM incubated for 24 hrs in presence of 10% fetal bovine serum measured after 72 hrs chase period by fluorescent microscopy imaging based analysis; type: ADME, cell-based; conditions: hnt1, 72 h, 1.6 µM; in short: as §1
# [11] = Drug uptake in human HN-90 T-EC cells assessed as drug retention at 1600 nM incubated for 24 hrs in presence of 10% fetal bovine serum measured after 72 hrs chase period by fluorescent microscopy imaging based analysis; type: ADME, cell-based; conditions: 1.6 µM; in short: as §1
# [12] = Drug uptake in human FaDu clone 49 cells assessed as drug retention at 1600 nM incubated for 24 hrs in presence of 10% fetal bovine serum measured after 72 hrs chase period by fluorescent microscopy imaging based analysis; type: ADME, cell-based; conditions: fadu clone 49, 72 h, 1.6 µM; in short: as §1
# [13] = Drug uptake in human TEC-21 cells assessed as drug retention at 1600 nM incubated for 24 hrs in presence of 10% fetal bovine serum measured after72 hrs chase period by fluorescent microscopy imaging based analysis; type: ADME, cell-based; conditions: tec-21, 72 h, 1.6 µM; in short: as §1
# [14] = Drug uptake in human FaDu-124 cells assessed as drug retention at 1600 nM incubated for 24 hrs in presence of 10% fetal bovine serum measured after 48 hrs chase period by fluorescent microscopy; type: ADME, cell-based; conditions: fadu-124, 48 h, 1.6 µM
# [15] = Drug uptake in human HN-77 T-EC cells assessed as drug retention at 1600 nM incubated for 24 hrs in presence of 10% fetal bovine serum measured after 48 hrs chase period by fluorescent microscopy; type: ADME, cell-based; conditions: 1.6 µM
# In short: (§2)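 Confluent cultures (e.g. HN-77 T-EC, p 13) incubated 24 h in RPMI + 10% FBS with 1600 nM PS, then 48 h chase in RPMI + 10% FBS. Fluorescence images recorded and net fluorescence intensity quantified.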
# [16] = Drug uptake in human HN-142 T-EC cells assessed as drug retention at 1600 nM incubated for 24 hrs in presence of 10% fetal bovine serum measured after 48 hrs chase period by fluorescent microscopy; type: ADME, cell-based; conditions: 1.6 µM; in short: as §2
# [17] = Drug uptake in human HNT1 cells assessed as drug retention at 1600 nM incubated for 24 hrs in presence of 10% fetal bovine serum measured after 48 hrs chase period by fluorescent microscopy; type: ADME, cell-based; conditions: hnt1, 48 h, 1.6 µM
# [18] = Drug uptake in human L237 cells assessed as drug retention at 1600 nM incubated for 24 hrs in presence of 10% fetal bovine serum measured after 48 hrs chase period by fluorescent microscopy; type: ADME, cell-based; conditions: l237, 48 h, 1.6 µM; in short: as §2
# [19] = Drug uptake in human TEC-1 cells assessed as drug retention at 1600 nM incubated for 24 hrs in presence of 10% fetal bovine serum measured after 48 hrs chase period by fluorescent microscopy; type: ADME, cell-based; conditions: tec-1, 48 h, 1.6 µM; in short: as §2
# FaDu-124 = test: Binding affinity to human FaDu-124 cell membrane surface measured at 1600 nM incubated for 30 mins at 0 degC; type: tissue-based
# In short: (§3)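 FaDu-124 cells, 30 min on ice in serum-free DMEM with 1600 nM PS, then cell-associated fluorescence imaged. For diffusion into cells, cultures were then held 30 min at 37°C in fresh serum-free medium and imaged again.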
# [20] = Drug uptake in human FaDu-124 cell membrane assessed as drug internalization at 1600 nM incubated for 30 mins at 37 degC; type: ADME, cell-based; conditions: fadu-124, 0.5 h, 1.6 µM; in short: as §3
# [21] = Drug uptake in human HNT1 cells with CFSE-labeled HN-101 T-Fb assessed as drug retention at 1600 nM incubated for 24 hrs in presence of 10% fetal bovine serum measured after 24 hrs chase period by fluorescent microscopy; type: ADME, cell-based; conditions: hnt1, 24 h, 1.6 µM
# In short: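 Co-cultures of HNT1 cells (p 103) with CFSE-labeled HN-101 T-Fb on collagen-1 matrix; 24 h in DMEM + 10% FBS with 1600 nM PS, then 24 h chase in PS-free medium; cell-associated fluorescence imaged by microscopy.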
# [22] = Drug uptake in human HNT1 cells assessed as drug retention at 1600 nM incubated for 24 hrs in presence of 10% fetal bovine serum measured after 24 hrs chase period by fluorescent microscopy; type: ADME, cell-based; conditions: hnt1, 24 h, 1.6 µM
# [23] = Photoreactivation in human TEC21 cells assessed as STAT3cross-linking in presence of 10% fetal bovine serum under 665 nm light for 9 mins measured after 24 hrs by immune blot analysis; type: cell-based; conditions: tec-21, 0.15 h
# In short: (§4)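 TEC-21 cells (p 8) treated 24 h in RPMI + 10% FBS with PS, imaged, chased 48 h in RPMI + 10% FBS, then irradiated 9 min with 665 nm light (6 mW/cm²). Cells were extracted immediately and immunoblotted for STAT3 crosslinking, EGFR and phospho-p38 MAPK.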
# HNT1 = test: Binding affinity to human HNT1 cell plasma membrane with CFSE-labeled HN-87 T-Fb assessed as drug retention at 1600 nM incubated for 24 hrs in presence of 10% fetal bovine serum measured after 24 hrs chase period by fluorescent microscopy; type: cell membranes
# In short: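 HNT1 cells (p 72) co-cultured on collagen-1 with CFSE-stained HN-87 T-Fb fibroblasts (added to 24 h-old tumor cultures, grown 3–7 days to confluence). Treated 24 h with DMEM + 10% FBS and 1600 nM PS, chased 24 h in DMEM + 10% FBS, then fluorescence imaged under identical conditions.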
# TEC1-2 = test: Binding affinity to human TEC1-2 cell plasma membrane assessed as drug retention at 1600 nM incubated for 24 hrs in presence of 10% fetal bovine serum measured after 48 hrs chase period by fluorescent microscopy; type: cell membranes
# HN-143 T-EC = test: Binding affinity to human HN-143 T-EC cell membrane surface measured at 1600 nM incubated for 30 min; type: tissue-based
# [24] = Photoreactivation in human TEC21 cells in presence of 10% fetal bovine serum under 665 nm light for 9 mins measured after 24 hrs by immune blot analysis; type: cell-based; conditions: tec-21, 24 h; in short: as §4
Drug uptake [1],Drug uptake [3],Drug uptake [4],Drug uptake [7],Drug uptake [20],SMILES,Activity (FaDu-124),also measured
Active,Active,Active,,,CCCCC(C)OC(C)c1c(C)c2cc3nc(c4c5[nH]c(cc6nc(cc1[nH]2)C(C)=C6CC)c(C)c5C(=O)C4)[C@@H](CCC(=O)OC)C3C (some centres not stated),,Drug uptake [2]: Active; Drug uptake [5]: Not Active; Drug metabolism [6]: Metabolite_Detected
Active,Active,Active,,,CCCCCCOC(CCC)c1c(C)c2cc3nc(c4c5[nH]c(cc6nc(cc1[nH]2)C(C)=C6CC)c(C)c5C(=O)C4)[C@@H](CCC(=O)OC)C3C (some centres not stated),,
Active,,,Not Active,,CCCCCCCCc1c(C)c2cc3nc(c4c5[nH]c(cc6nc(cc1[nH]2)C(C)=C6CC)c(C)c5C(=O)C4)[C@@H](CCC(=O)O)C3C (some centres not stated),,solubility [8]: Soluble
Active,Active,Active,Active,,CCCCCCOC(CCC)c1c(C)c2cc3nc(c4c5[nH]c(cc6nc(cc1[nH]2)C(C)=C6CC)c(C)c5C(=O)C4)[C@@H](CCC(=O)O)C3C (some centres not stated),,logP [9]: 6.01
Active,Active,,Active,Active,CCCCCCOC(C)c1c(C)c2cc3nc(c4c5[nH]c(cc6nc(cc1[nH]2)C(C)=C6CC)c(C)c5C(=O)C4)[C@@H](CCC(=O)O)C3C (some centres not stated),Active,Drug uptake [10]: Active; Drug uptake [11]: Active; Drug uptake [12]: Active; Drug uptake [13]: Active; Drug uptake [14]: Not Active; Drug uptake [15]: Not Active; Drug uptake [16]: Not Active; Drug uptake [17]: Not Active; Drug uptake [18]: Not Active; Drug uptake [19]: Not Active; Drug uptake [21]: Active; Drug uptake [22]: Not Active; logP [9]: 6.01; Activity [23]: 0.4%
,,,,,CCCCCCOCc1c(C)c2cc3nc(c4c5[nH]c(cc6nc(cc1[nH]2)C(C)=C6CC)c(C)c5C(=O)C4)[C@@H](CCC(=O)OC)C3C (some centres not stated),,Activity (HNT1): inactive; Activity (TEC1-2): inactive
Active,Active,Active,,Active,CCCCCCOC(C)c1c(C)c2cc3nc(c4c5[nH]c(cc6nc(cc1[nH]2)C(C)=C6CC)c(C)c5C(=O)C4)[C@@H](CCC(=O)OC)C3C (some centres not stated),Active,
Active,,,,Active,CCCCCCSC(C)c1c(C)c2cc3nc(c4c5[nH]c(cc6nc(cc1[nH]2)C(C)=C6CC)c(C)c5C(=O)C4)[C@@H](CCC(=O)OC)C3C (some centres not stated),Active,
Active,,,Active,,CCCCC(C)OCc1c(C)c2cc3nc(c4c5[nH]c(cc6nc(cc1[nH]2)C(C)=C6CC)c(C)c5C(=O)C4)[C@@H](CCC(=O)O)C3C (some centres not stated),,Drug uptake [22]: Active; Activity (HN-143 T-EC): Active; Drug metabolism [24]: Metabolite_Detected; Activity [23]: 0.2%
